Source: ChEMBL document CHEMBL3091366, “New 5-Aryl-1H-imidazoles display in vitro antitumor activity against apoptosis-resistant cancer models, including melanomas, through mitochondrial targeting” (J Med Chem, 2013)
Activity calls are given as the source filed them. The rule behind the calls is not given here.

What was measured:
[1] = system: LoVo; experiment: Cytotoxicity against apoptotic-sensitive human LoVo cells assessed as growth inhibition after 72 hrs by MTT-based colorimetric assay; assay type: functional, cell-based; conditions: Homo sapiens, LoVo, 72 h
In short: (§1)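 MTT colorimetric assay, 72 h exposure to the fumarate salt. Read-out is reduction of MTT to formazan by living cells. IC50 is the concentration that reduces the whole cell population by 50%. Six replicates per condition. Where compounds were not tested on every line, apoptosis-sensitive lines were PC3, MCF-7, LoVo and B16F10, and apoptosis-resistant lines were U373, T98G, A549 and SK-MEL-28.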

[2] = system: RPMI-8226; experiment: Cytotoxicity against human RPMI8226 cells assessed as residual growth at 10 uM; assay type: functional
[3] = system: MDA-MB-231; experiment: Cytotoxicity against human MDA-MB-231 cells assessed as residual growth at 10 uM; assay type: functional
[4] = system: T98G; experiment: Cytotoxicity against apoptotic-resistant human T98G cells assessed as growth inhibition after 72 hrs by MTT-based colorimetric assay; assay type: functional, cell-based; conditions: Homo sapiens, T98G, 72 h; in short: as §1
[5] = system: RXF 393; experiment: Cytotoxicity against human RXF393 cells assessed as residual growth at 10 uM; assay type: functional
[6] = system: HL-60(TB); experiment: Cytotoxicity against human HL-60(TB) cells assessed as residual growth at 10 uM; assay type: functional
[7] = system: SF-539; experiment: Cytotoxicity against human SF539 cells assessed as residual growth at 10 uM; assay type: functional
[8] = system: SK-MEL-28; experiment: Cytostatic activity against apoptotic-resistant human SK-MEL-28 cells assessed as increase in cell size at 5 uM after 72 hrs by quantitative videomicroscopy; assay type: functional, cell-based
In short: (§2)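 SK-MEL-28 cells exposed to 5 µM for 24, 48 and 72 h. Cell cycle was read by flow cytometry with propidium iodide plus TUNEL double staining (APO-Direct kit), in quadruplicate. Videomicroscopy photographed each field every 4 min over 72 h. Global growth is cells at a time point divided by cells at time 0; the treated/control ratio gives GGR. Cell death was judged from morphology. Run twice, in triplicate and in quadruplicate.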

[9] = system: HT-29; experiment: Cytotoxicity against human HT-29 cells assessed as residual growth at 10 uM; assay type: functional
[10] = system: ACHN; experiment: Cytotoxicity against human ACHN cells assessed as residual growth at 10 uM; assay type: functional
[11] = Cytotoxicity against HLF cells assessed as growth inhibition after 72 hrs by MTT-based colorimetric assay; assay type: cell-based; conditions: Homo sapiens; in short: as §1
[12] = Cytotoxicity against human UACC257 cells assessed as residual growth at 10 uM; assay type: functional, UACC-257
[13] = system: SK-MEL-5; experiment: Cytotoxicity against human SK-MEL-5 cells assessed as residual growth at 10 uM; assay type: functional
[14] = system: NCI-H226; experiment: Cytotoxicity against human NCI-H226 cells assessed as residual growth at 10 uM; assay type: functional
[15] = system: IGROV-1; experiment: Cytotoxicity against human IGROV1 cells assessed as residual growth at 10 uM; assay type: functional
[16] = system: U-251; experiment: Cytotoxicity against human U251 cells assessed as residual growth at 10 uM; assay type: functional
[17] = system: HCC 2998; experiment: Cytotoxicity against human HCC2998 cells assessed as residual growth at 10 uM; assay type: functional
[18] = system: NCI-H23; experiment: Cytotoxicity against human NCI-H23 cells assessed as residual growth at 10 uM; assay type: functional
[19] = system: M14; experiment: Cytotoxicity against human M14 cells assessed as residual growth at 10 uM; assay type: functional
[20] = system: A549; experiment: Cytotoxicity against apoptotic-resistant human A549 cells assessed as growth inhibition after 72 hrs by MTT-based colorimetric assay; assay type: functional, cell-based; conditions: Homo sapiens, A549, 72 h; in short: as §1
[21] = system: HCT-116; experiment: Cytotoxicity against human HCT116 cells assessed as residual growth at 10 uM; assay type: functional
[22] = system: OVCAR-3; experiment: Cytotoxicity against human OVCAR3 cells assessed as residual growth at 10 uM; assay type: functional
[23] = system: A498; experiment: Cytotoxicity against human A498 cells assessed as residual growth at 10 uM; assay type: functional
[24] = system: KM12; experiment: Cytotoxicity against human KM12 cells assessed as residual growth at 10 uM; assay type: functional
[25] = system: PC-3; experiment: Cytotoxicity against apoptotic-sensitive human PC3 cells assessed as growth inhibition after 72 hrs by MTT-based colorimetric assay; assay type: functional, cell-based; conditions: Homo sapiens, PC-3, 72 h; in short: as §1
[26] = system: SW-620; experiment: Cytotoxicity against human SW620 cells assessed as residual growth at 10 uM; assay type: functional
[27] = system: CAKI-1; experiment: Cytotoxicity against human Caki1 cells assessed as residual growth at 10 uM; assay type: functional
[28] = system: SF-295; experiment: Cytotoxicity against human SF295 cells assessed as residual growth at 10 uM; assay type: functional
[29] = system: SK-MEL-2; experiment: Cytotoxicity against human SK-MEL-2 cells assessed as residual growth at 10 uM; assay type: functional
[30] = system: NCI-H522; experiment: Cytotoxicity against human NCI-H522 cells assessed as residual growth at 10 uM; assay type: functional
[31] = system: COLO 205; experiment: Cytotoxicity against human COLO205 cells assessed as residual growth at 10 uM; assay type: functional
[32] = system: UACC-62; experiment: Cytotoxicity against human UACC62 cells assessed as residual growth at 10 uM; assay type: functional
[33] = system: HOP-92; experiment: Cytotoxicity against human HOP92 cells assessed as residual growth at 10 uM; assay type: functional
[34] = Cytotoxicity against human Hs578T cells assessed as residual growth at 10 uM; assay type: functional, Hs-578T
[35] = system: SK-MEL-28; experiment: Cytostatic activity against apoptotic-resistant human SK-MEL-28 cells assessed as growth inhibition at 5 uM after 48 to 72 hrs by quantitative videomicroscopy; assay type: functional; conditions: read-out: GI; in short: as §2
[36] = system: SK-MEL-28; experiment: Cytotoxicity against human SK-MEL-28 cells assessed as residual growth at 10 uM; assay type: functional
[37] = system: NCI-H460; experiment: Cytotoxicity against human NCI-H460 cells assessed as residual growth at 10 uM; assay type: functional
[38] = system: SNB-75; experiment: Cytotoxicity against human SNB75 cells assessed as residual growth at 10 uM; assay type: functional
[39] = system: SK-MEL-28; experiment: Effect on mitochondrial morphology in human SK-MEL-28 cells at 5 uM after 24 hrs by MitoTracker Green FM-based fluorescence microscopic analysis; assay type: functional, cell-based
In short: (§3)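 SKMEL-28 cells seeded on glass coverslips 48 h before treatment at 5 µM (3 to 48 h); two washes, mitochondria stained with 100 nM MitoTracker Green FM in phenol red-free RPMI for 30 min, rinsed twice, viewed by fluorescence microscopy. Three coverslips per condition.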

[40] = system: MOLT-4; experiment: Cytotoxicity against human MOLT4 cells assessed as residual growth at 10 uM; assay type: functional
[41] = system: SK-MEL-28; experiment: Increase in cell size of human SK-MEL-28 cells at 5 uM after 24 hrs by MitoTracker Green FM-based fluorescence microscopic analysis; assay type: functional; in short: as §3
[42] = system: MCF7; experiment: Cytotoxicity against apoptotic-sensitive human MCF7 cells assessed as growth inhibition after 72 hrs by MTT-based colorimetric assay; assay type: functional, cell-based; conditions: Homo sapiens, MCF7, 72 h; in short: as §1
[43] = system: T47D; experiment: Cytotoxicity against human T47D cells assessed as residual growth at 10 uM; assay type: functional
[44] = Cytotoxicity against human UO31 cells assessed as residual growth at 10 uM; assay type: functional, UO-31
[45] = system: HOP-62; experiment: Cytotoxicity against human HOP62 cells assessed as residual growth at 10 uM; assay type: functional
[46] = system: SF-268; experiment: Cytotoxicity against human SF268 cells assessed as residual growth at 10 uM; assay type: functional
[47] = system: MCF7; experiment: Cytotoxicity against human MCF7 cells assessed as residual growth at 10 uM; assay type: functional

In the case of `C=CCCCCOc1ccccc1-c1cnc(OCCCCC=C)n1C`, the IC50 [1] is reported as 5 µM, the Activity [2] is reported as 80.75% and the Activity [3] is reported as 66.46%. It also gave an IC50 [4] of 4 µM, an Activity [5] of 90.54% and an Activity [6] of 66.52%. For the same molecule, the Activity [7] was 81.04%, the Activity [8] was “Active” and the Activity [9] was 18.11%. It also gave an Activity [10] of 84.54%, an IC50 [11] of 22 µM and an Activity [12] of 66.63%. It also gave an Activity [13] of 83.67%, an Activity [14] of 92.21% and an Activity [15] of 62.95%. For the same molecule, the Activity [16] was 68.59%, the Activity [17] was 61.08% and the Activity [18] was 76.02%. The Activity [19] was 72.63%, the IC50 [20] was 7 µM and the Activity [21] was 61.02%. For the same molecule, the Activity [22] was 51.28%, the Activity [23] was 51.15% and the Activity [24] was 38.37%. The IC50 [25] was 9 µM, the Activity [26] was 30.82% and the Activity [27] was 54.94%. For the same molecule, the Activity [28] was 70.07%, the Activity [29] was 46.08% and the Activity [30] was 12.63%. It also gave an Activity [31] of 46.04%, an Activity [32] of 55.73% and an Activity [33] of 75.18%. The Activity [34] was 66.38%, the inhibition of growth at 5 µM [35] was 50% and the Activity [36] was 73.36%. For the same molecule, the Activity [37] was 55.6%, the Activity [38] was 81.88% and the Activity [39] was “inactive”. The Activity [40] was 91.38%, the Activity [41] was “Active” and the IC50 [42] was 5 µM. For the same molecule, the Activity [43] was 61.88%, the Activity [44] was 69.27% and the Activity [45] was 77.15%. It also gave an Activity [46] of 79.65% and an Activity [47] of 42.18%.
